According to article PMC10213863 (Cell Reports Medicine, 2023):

What was measured:
TLR4 [1] = target: TLR4 (Mus musculus, UniProt Q9QUK6); assay: Murine whole blood assay, TLR4 activation; format: cell-based; settings: up to 10 μM, data not shown, n = 4
In short: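 Fresh human blood or 129/Sv mouse blood was taken into citrate and diluted 1:1 with RPMI1640. It was pre-incubated 30 min at 37°C, 5% CO2 with increasing concentrations of test compound or 0.25% v/v DMSO (final). Blood was then stimulated with TLR agonists at doses from earlier work, or with R848 (3 μM), and cytokines were quantified. Viability was checked by ATPlite luminescence.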

[2] = tested on: tumor necrosis factor (TNF) receptor; assay: Ramos Blue reporter B cell line, TNF stimulation; format: cell-based, human; settings: Ramos cells; up to 10 μM; n = 4, data not shown
In short: (§1)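 Ramos Blue B reporter cells were pre-treated 30 min at 37°C, 5% CO2 with increasing concentrations of test compound or 0.25% v/v DMSO. They were then stimulated with the respective agonist, and reporter activity was read.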

TLR7 = target: T1, TLR7 (Mus musculus, UniProt P58681); assay: Acute cytokine release in vivo assay, TLR7 agonist; settings: 129/Sv mice; single p.o. dose 1.5 or 15 mg/kg
T1 sequence (P58681 27-1050): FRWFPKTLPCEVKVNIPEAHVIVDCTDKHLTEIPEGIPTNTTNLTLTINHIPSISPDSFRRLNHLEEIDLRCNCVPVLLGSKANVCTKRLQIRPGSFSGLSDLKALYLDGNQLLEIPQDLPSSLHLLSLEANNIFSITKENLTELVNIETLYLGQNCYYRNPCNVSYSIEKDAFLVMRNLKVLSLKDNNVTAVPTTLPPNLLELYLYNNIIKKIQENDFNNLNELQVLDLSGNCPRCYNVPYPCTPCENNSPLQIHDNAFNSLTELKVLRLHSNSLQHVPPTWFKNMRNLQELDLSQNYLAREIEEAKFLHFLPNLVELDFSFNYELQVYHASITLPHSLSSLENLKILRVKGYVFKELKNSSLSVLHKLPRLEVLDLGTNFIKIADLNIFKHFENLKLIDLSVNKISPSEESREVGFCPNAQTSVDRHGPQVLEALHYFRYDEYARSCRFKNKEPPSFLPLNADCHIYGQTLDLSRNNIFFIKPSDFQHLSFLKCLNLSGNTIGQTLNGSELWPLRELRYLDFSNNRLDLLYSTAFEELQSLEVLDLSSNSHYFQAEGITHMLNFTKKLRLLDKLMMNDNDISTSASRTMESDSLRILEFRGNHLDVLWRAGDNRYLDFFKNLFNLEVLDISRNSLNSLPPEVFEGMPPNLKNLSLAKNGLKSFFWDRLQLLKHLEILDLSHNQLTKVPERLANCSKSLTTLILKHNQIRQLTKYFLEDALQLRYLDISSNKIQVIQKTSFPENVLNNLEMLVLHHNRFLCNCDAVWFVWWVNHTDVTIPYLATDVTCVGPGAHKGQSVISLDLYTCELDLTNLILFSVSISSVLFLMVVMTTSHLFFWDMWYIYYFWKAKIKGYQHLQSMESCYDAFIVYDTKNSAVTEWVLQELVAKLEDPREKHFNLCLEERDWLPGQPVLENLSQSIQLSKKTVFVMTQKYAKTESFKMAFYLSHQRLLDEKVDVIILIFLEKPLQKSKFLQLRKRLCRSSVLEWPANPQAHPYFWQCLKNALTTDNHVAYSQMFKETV
In short: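 129/Sv mice (5 per group) got test compound orally in 0.5% methylcellulose/0.5% Tween-80, or vehicle alone. At 1 h they were injected i.v. with the TLR agonist (line 1: 20 μg R0006; line 2: CpG1585), each pre-complexed with 140 μg DOTAP in HBSS. At 3 h, EDTA blood was taken. Plasma IFN-α (both lines) and TNF were measured by ELISA, single technical replicate per mouse. Serum drug levels were measured by LC-MS/MS.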

TLR4 [3] = target: TLR4 (Homo sapiens, UniProt O00206); assay: Human PBMC cytokine secretion, TLR4 agonist; format: cell-based; settings: human PBMCs; up to 10 μM; n = 5 donors
Chain of TLR4 (Homo sapiens, UniProt O00206) (O00206 24-839): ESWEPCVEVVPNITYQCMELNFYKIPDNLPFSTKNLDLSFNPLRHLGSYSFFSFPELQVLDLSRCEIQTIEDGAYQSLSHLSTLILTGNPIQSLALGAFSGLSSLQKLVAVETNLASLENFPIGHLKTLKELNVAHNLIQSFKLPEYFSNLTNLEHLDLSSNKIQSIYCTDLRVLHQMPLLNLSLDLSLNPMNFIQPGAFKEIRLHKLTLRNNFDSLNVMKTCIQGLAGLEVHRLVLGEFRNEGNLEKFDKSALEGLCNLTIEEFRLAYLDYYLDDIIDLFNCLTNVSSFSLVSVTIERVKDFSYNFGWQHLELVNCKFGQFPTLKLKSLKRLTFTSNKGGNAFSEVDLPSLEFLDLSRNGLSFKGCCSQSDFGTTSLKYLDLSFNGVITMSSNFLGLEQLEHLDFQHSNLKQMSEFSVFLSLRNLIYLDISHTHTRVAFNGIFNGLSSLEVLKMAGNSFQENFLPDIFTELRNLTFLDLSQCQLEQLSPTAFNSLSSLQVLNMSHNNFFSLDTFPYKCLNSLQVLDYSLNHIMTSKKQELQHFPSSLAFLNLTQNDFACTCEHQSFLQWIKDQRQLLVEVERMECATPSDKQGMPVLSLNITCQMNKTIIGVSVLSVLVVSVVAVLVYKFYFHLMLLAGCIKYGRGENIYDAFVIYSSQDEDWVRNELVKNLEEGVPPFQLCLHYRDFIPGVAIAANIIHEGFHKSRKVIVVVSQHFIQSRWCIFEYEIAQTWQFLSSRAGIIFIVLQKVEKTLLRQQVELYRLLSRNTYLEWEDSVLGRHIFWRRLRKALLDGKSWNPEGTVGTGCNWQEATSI
Chain of TLR4 (Homo sapiens, UniProt O00206) (Q9Y6Y9 19-160 partner): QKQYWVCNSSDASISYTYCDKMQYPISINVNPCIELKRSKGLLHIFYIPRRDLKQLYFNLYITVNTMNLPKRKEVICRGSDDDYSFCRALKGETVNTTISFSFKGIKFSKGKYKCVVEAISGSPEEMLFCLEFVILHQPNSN
In short: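 Human PBMCs were pre-incubated 30 min with test compound, then stimulated with the respective TLR or IL-1R agonist at doses from earlier work. Cytokines in supernatants were quantified by immunoassay. Viability across the dose range was checked by CellTiter-Glo.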

[4] = MHV370 blood exposure during food dosing of NZB/W F1 mice; format: in vivo, mouse
In short: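 NZB/W F1 mice were fed diet containing test compound at 0.01% or 0.1%, with fresh food every two weeks. Daily food intake per mouse was calculated per cage. Whole-blood drug concentrations were measured by LC-MS/MS.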

TLR9 = target: T2, TLR9 (Homo sapiens, UniProt Q9NR96); assay: Ramos Blue reporter B cell line, ODN2006 stimulation; format: cell-based; settings: Ramos cells
T2 sequence (Q9NR96 26-1032): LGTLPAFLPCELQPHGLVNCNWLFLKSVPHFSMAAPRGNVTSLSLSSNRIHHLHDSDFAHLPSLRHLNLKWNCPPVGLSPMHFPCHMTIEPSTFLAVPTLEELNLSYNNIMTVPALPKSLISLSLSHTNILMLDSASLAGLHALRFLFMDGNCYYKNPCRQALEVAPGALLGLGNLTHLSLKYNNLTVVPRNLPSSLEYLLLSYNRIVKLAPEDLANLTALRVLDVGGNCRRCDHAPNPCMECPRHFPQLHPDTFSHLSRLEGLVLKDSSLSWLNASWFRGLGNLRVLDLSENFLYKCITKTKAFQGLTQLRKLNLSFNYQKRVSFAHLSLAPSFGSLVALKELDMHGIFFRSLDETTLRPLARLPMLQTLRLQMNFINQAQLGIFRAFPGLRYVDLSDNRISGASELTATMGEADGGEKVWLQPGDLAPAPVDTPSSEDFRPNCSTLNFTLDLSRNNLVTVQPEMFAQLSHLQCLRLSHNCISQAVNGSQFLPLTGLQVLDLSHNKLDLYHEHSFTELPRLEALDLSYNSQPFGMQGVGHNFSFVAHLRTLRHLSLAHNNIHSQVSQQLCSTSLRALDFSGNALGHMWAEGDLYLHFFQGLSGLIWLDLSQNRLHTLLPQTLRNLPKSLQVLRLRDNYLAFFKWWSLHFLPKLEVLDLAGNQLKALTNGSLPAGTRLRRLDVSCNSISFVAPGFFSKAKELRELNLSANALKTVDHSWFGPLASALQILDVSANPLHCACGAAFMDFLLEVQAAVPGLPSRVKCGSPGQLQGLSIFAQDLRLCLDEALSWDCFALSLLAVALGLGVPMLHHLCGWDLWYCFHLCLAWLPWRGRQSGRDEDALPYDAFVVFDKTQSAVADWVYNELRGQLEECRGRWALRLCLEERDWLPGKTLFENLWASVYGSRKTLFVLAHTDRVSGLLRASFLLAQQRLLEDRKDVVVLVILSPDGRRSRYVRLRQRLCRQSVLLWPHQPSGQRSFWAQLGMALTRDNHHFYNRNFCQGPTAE
In short: as §1

Chain of TLR4 (Mus musculus, UniProt Q9QUK6) (Q9QUK6 26-835): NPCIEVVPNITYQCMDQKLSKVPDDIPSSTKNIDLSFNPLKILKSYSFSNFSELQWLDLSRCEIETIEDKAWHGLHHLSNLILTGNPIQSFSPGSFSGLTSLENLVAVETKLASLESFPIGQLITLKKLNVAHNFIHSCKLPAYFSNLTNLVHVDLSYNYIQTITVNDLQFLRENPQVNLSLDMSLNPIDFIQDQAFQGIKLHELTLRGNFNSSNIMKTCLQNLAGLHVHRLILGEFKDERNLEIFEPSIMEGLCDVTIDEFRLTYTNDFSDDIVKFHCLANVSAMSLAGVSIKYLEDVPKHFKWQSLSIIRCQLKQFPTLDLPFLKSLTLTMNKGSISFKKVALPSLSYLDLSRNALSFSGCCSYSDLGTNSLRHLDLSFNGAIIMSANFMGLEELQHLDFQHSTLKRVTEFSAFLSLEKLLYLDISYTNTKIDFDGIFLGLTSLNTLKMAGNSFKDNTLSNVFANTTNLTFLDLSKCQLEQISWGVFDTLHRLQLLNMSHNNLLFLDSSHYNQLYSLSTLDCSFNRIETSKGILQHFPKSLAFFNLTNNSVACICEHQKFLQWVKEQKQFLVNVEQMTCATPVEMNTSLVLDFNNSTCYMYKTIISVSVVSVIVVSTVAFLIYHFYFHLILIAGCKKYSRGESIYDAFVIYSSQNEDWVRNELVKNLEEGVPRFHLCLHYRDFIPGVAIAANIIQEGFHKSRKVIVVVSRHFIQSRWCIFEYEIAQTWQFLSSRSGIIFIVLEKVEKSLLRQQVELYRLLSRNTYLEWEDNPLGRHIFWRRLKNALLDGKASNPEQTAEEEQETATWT
Chain of TLR4 (Mus musculus, UniProt Q9QUK6) (Q9JHF9 19-160 partner): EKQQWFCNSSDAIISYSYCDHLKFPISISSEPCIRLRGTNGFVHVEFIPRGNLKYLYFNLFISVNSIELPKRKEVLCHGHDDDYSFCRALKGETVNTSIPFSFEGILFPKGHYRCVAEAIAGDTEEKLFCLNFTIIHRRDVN

For `Cc1cc(N2CCc3c(c(C)nn3CC34CCC(NC(=O)[C@@H]5COCCN5)(CC3)CC4)C2)c2cnn(C)c2n1` [MHV370, (S)-N-(4-((5-(1,6-dimethyl-1H-pyrazolo[3,4-b]pyridin-4-yl)-3-methyl-4,5,6,7-tetrahydro-1H-pyrazolo[4,3-c]pyridin-1-yl)methyl)bicyclo[2.2.2]octan-1-yl)morpholine-3-carboxamide], which “functional inhibition of TLR4” value (TLR4 [1]) is on record?
Its value is “did not show functional inhibition”.

What about the “interference with TNF receptor-driven activity” value [2] of the same compound?
Its value is “did not interfere”.

What about the “TLR7-dependent IFN-α and TNF production in plasma” value (TLR7) of the same compound?
The value was “efficiently inhibited”.

What about the “interference with cytokine secretion, TLR4 agonist” value (TLR4 [3]) of the same compound?
The value was “did not significantly interfere”.

And the “exposure level in blood” value ([4]; 0.01% MHV370 in food)?
Its value is 55 nM.

What about the “exposure level in blood” value ([4]; 0.1% MHV370 in food) of the same compound?
The value was 1424 nM.

And the “inhibitory activity against endosomal TLR9” value (TLR9)?
Its value is “no or very limited inhibitory activity”.
